Test results taken from ChEMBL document CHEMBL1240439, “Synthesis and docking studies of novel benzopyran-2-ones with anticancer activity” (2010).

Legend:
Format in all cases: functional
[1] = tested on: ACHN; test: Cytotoxicity against human ACHN cells assessed as cell growth at 10 uM after 48 hrs by sulforhodamine B assay; settings: read-out: Activity
[2] = Cytotoxicity against human Hs 578T cells assessed as cell growth at 10 uM after 48 hrs by sulforhodamine B assay; settings: read-out: Activity
[3] = tested on: TK-10; test: Cytotoxicity against human TK10 cells assessed as cell growth at 10 uM after 48 hrs by sulforhodamine B assay; settings: TK-10, 48 h, read-out: Activity
[4] = tested on: T47D; test: Cytotoxicity against human T47D cells assessed as cell growth at 10 uM after 48 hrs by sulforhodamine B assay; settings: read-out: Activity
[5] = tested on: CCRF-CEM; test: Cytotoxicity against human CCRF-CEM cells after 48 hrs by sulforhodamine B assay
Procedure, shortened: (§1)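 Cells were plated at 5000–40,000/well according to doubling time and preincubated 24 h at 37 °C, 5% CO2. Time-zero plates were TCA-fixed. DMSO stocks were diluted in medium with gentamycin to five concentrations (10-fold or ½ log series) plus control, then incubated 48 h. Adherent cells were fixed with cold TCA (suspension cells with 16% final), stained with SRB, and read at 515 nm. GI50, TGI and LC50 were calculated per line.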

[6] = tested on: CCRF-CEM; test: Cytotoxicity against human CCRF-CEM cells assessed as cell growth at 10 uM after 48 hrs by sulforhodamine B assay; settings: read-out: Activity
[7] = tested on: HL-60(TB); test: Cytotoxicity against human HL-60(TB) cells assessed as cell growth at 10 uM after 48 hrs by sulforhodamine B assay; settings: HL-60, 48 h, read-out: Activity
[8] = Cytotoxicity against human colon cancer cells after 48 hrs by sulforhodamine B assay; settings: Cancer cell lines
Procedure, shortened: (§2)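 Cells plated at 5000–40,000/well according to doubling time, then held 24 h at 37 °C, 5% CO2, with time-zero plates TCA-fixed. DMSO stocks (400× top concentration) were diluted in medium containing 50 μg/ml gentamycin, giving five 10-fold or ½-log concentrations. After 48 h, adherent cells were fixed in 10% TCA and suspension cells in 16% TCA (final), stained with 0.4% SRB, read at 515 nm. GI50, TGI and LC50 were calculated per cell line.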

[9] = tested on: MOLT-4; test: Cytotoxicity against human MOLT4 cells assessed as cell growth at 10 uM after 48 hrs by sulforhodamine B assay; settings: MOLT-4, 48 h, read-out: Activity
[10] = Cytotoxicity against human breast cancer cells after 48 hrs by sulforhodamine B assay; settings: Cancer cell lines; procedure, shortened: as §2
[11] = tested on: SK-MEL-2; test: Cytotoxicity against human SK-MEL-2 cells assessed as cell growth at 10 uM after 48 hrs by sulforhodamine B assay; settings: SK-MEL-2, 48 h, read-out: Activity
[12] = tested on: KM12; test: Cytotoxicity against human KM12 cells assessed as cell growth at 10 uM after 48 hrs by sulforhodamine B assay; settings: KM12, 48 h, read-out: Activity
[13] = tested on: OVCAR-4; test: Cytotoxicity against human OVCAR4 cells assessed as cell growth at 10 uM after 48 hrs by sulforhodamine B assay; settings: OVCAR-4, 48 h, read-out: Activity
[14] = Cytotoxicity against human ovarian cancer cells after 48 hrs by sulforhodamine B assay; settings: Cancer cell lines; procedure, shortened: as §2
[15] = Cytotoxicity against human melanoma cells after 48 hrs by sulforhodamine B assay; settings: Melanoma cell; procedure, shortened: as §2
[16] = tested on: NCI-H522; test: Cytotoxicity against human NCI-H522 cells assessed as cell growth at 10 uM after 48 hrs by sulforhodamine B assay; settings: NCI-H522, 48 h, read-out: Activity
[17] = tested on: OVCAR-5; test: Cytotoxicity against human OVCAR5 cells assessed as cell growth at 10 uM after 48 hrs by sulforhodamine B assay; settings: OVCAR-5, 48 h, read-out: Activity
[18] = tested on: SNB-19; test: Cytotoxicity against human SNB19 cells assessed as cell growth at 10 uM after 48 hrs by sulforhodamine B assay; settings: SNB-19, 48 h, read-out: Activity
[19] = tested on: SW-620; test: Cytotoxicity against human SW620 cells assessed as cell growth at 10 uM after 48 hrs by sulforhodamine B assay; settings: SW-620, 48 h, read-out: Activity
[20] = tested on: NCI-H226; test: Cytotoxicity against human NCI-H226 cells assessed as cell growth at 10 uM after 48 hrs by sulforhodamine B assay; settings: NCI-H226, 48 h, read-out: Activity
[21] = tested on: HL-60(TB); test: Cytotoxicity against human HL-60(TB) cells after 48 hrs by sulforhodamine B assay; settings: HL-60, 48 h
Procedure, shortened: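 Cells plated at 5000–40,000/well by doubling time and held 24 h at 37 °C, 5% CO2, with TCA-fixed zero-time plates. Drug given as DMSO stock diluted in medium with 50 μg/ml gentamycin, five concentrations (10-fold or ½ log steps), for 48 h. Settled suspension cells fixed with TCA (final 16%), stained with 0.4% SRB, read at 515 nm. GI50, TGI and LC50 calculated.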

[22] = tested on: A498; test: Cytotoxicity against human A498 cells assessed as cell growth at 10 uM after 48 hrs by sulforhodamine B assay; settings: A498, 48 h
[23] = tested on: NCI-H23; test: Cytotoxicity against human NCI-H23 cells assessed as cell growth at 10 uM after 48 hrs by sulforhodamine B assay; settings: NCI-H23, 48 h, read-out: Activity
[24] = tested on: M14; test: Cytotoxicity against human M14 cells assessed as cell growth at 10 uM after 48 hrs by sulforhodamine B assay; settings: M14, 48 h, read-out: Activity
[25] = Cytotoxicity against human leukemia cells after 48 hrs by sulforhodamine B assay; settings: Leukemia cell; procedure, shortened: as §2
[26] = tested on: RXF 393; test: Cytotoxicity against human RXF393 cells assessed as cell growth at 10 uM after 48 hrs by sulforhodamine B assay; settings: RXF 393, 48 h, read-out: Activity
[27] = Cytotoxicity against human prostate cancer cells after 48 hrs by sulforhodamine B assay; settings: Cancer cell lines; procedure, shortened: as §2
[28] = tested on: MDA-MB-231; test: Cytotoxicity against human MDA-MB-231 cells assessed as cell growth at 10 uM after 48 hrs by sulforhodamine B assay; settings: MDA-MB-231, 48 h, read-out: Activity
[29] = tested on: SF-295; test: Cytotoxicity against human SF295 cells assessed as cell growth at 10 uM after 48 hrs by sulforhodamine B assay; settings: SF-295, 48 h, read-out: Activity
[30] = tested on: RPMI-8226; test: Cytotoxicity against human RPMI8226 cells assessed as cell growth at 10 uM after 48 hrs by sulforhodamine B assay; settings: RPMI-8226, 48 h, read-out: Activity
[31] = tested on: HCT-116; test: Cytotoxicity against human HCT116 cells after 48 hrs by sulforhodamine B assay; settings: HCT-116, 48 h; procedure, shortened: as §1
[32] = read-out: LC50 (the source's name)

SMILES: Cc1cc(=O)n(C(=O)COc2ccc3c(-c4ccccc4)cc(=O)oc3c2C)[nH]1
- growth at 10 µM [1]: 41.6%
- growth at 10 µM [2]: -4.17%
- growth at 10 µM [3]: -33.4%
- growth at 10 µM [4]: -1.54%
- GI50 [5]: < 0.04 µM
- TGI [5]: 0.57 µM
- growth at 10 µM [6]: 13.5%
- growth at 10 µM [7]: -66.6%
- GI50 [8]: 8.98 µM
- TGI [8]: 32.6 µM
- CC50 [8, 32]: 64.5 µM
- growth at 10 µM [9]: 22.7%
- GI50 [10]: 4.23 µM
- TGI [10]: 33.7 µM
- CC50 [10, 32]: 87.5 µM
- growth at 10 µM [11]: -12.2%
- growth at 10 µM [12]: -12%
- growth at 10 µM [13]: -42.9%
- GI50 [14]: 8.53 µM
- TGI [14]: 28.7 µM
- CC50 [14, 32]: 52 µM
- GI50 [15]: 4.65 µM
- TGI [15]: 43.2 µM
- CC50 [15, 32]: 72.4 µM
- growth at 10 µM [16]: -39.2%
- growth at 10 µM [17]: 10.2%
- growth at 10 µM [18]: 33.6%
- growth at 10 µM [19]: -65.9%
- growth at 10 µM [20]: 0.36%
- TGI [21]: 2.62 µM
- TGI [22]: 3.76 µM
- growth at 10 µM ([22]; read-out: Activity): -3.79%
- growth at 10 µM [23]: 1.86%
- growth at 10 µM [24]: 17.6%
- GI50 [25]: 3.44 µM
- TGI [25]: 50.8 µM
- CC50 [25, 32]: 94 µM
- growth at 10 µM [26]: -37%
- GI50 [27]: 2.38 µM
- TGI [27]: 5.75 µM
- CC50 [27, 32]: 29.4 µM
- growth at 10 µM [28]: -30%
- growth at 10 µM [29]: -77.2%
- growth at 10 µM [30]: -18.2%
- GI50 [31]: 1.94 µM
- TGI [31]: 3.76 µM
